Blank lines part the entries; values can stand above or below the compound they belong to. Active and inactive are the calls of the source. The calls are words filed in the database; no cut-off is given here.
Legend:
[1] = system: HCT-116; assay: Induction of apoptosis in human HCT116 cells assessed as late apoptotic cells at 5 to 25 uM incubated for 24 hrs by Annexin-V-FITC/propidium iodide staining based flow cytometric method relative to taxol; type: functional, cell-based
Procedure, shortened: (§1)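 HCT116 cells exposed to 5, 10 or 25 μM for 24 h, then stained with annexin V and propidium iodide and analysed by flow cytometry. DMSO was the negative control and Taxol the apoptosis control. Total apoptosis counted all annexin V-positive cells, early apoptosis was annexin V-positive/PI-negative, and late apoptosis was annexin V/PI double-positive.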

[2] = biological target: Endoplasmic reticulum chaperone BiP (Homo sapiens) (UniProt P11021); assay: Inhibition of GRP78 (26 to 636 residues) (unknown origin) expressed in Escherichia coli BL21 DE3 cells pre-incubated for 10 mins before FITC-NRLLLTG fluorescent peptide addition in presence of 20 uM ADP followed by further incubation for 2 hrs by fluorescence polarization assay
Procedure, shortened: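 Fluorescence polarization competition assay in 384-well format. Full-length GRP78 (0.75 μM) was held in the ADP-bound closed state with FITC-NRLLLTG (100 nM), and loss of polarization was read. DMSO was the negative control and heat-denatured GRP78 the positive control. IC50 was taken from a 10-point dose response.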

[3] = Inhibition of bacterial DnaK pre-incubated for 10 mins before FITC-NRLLLTG fluorescent peptide addition in presence of 20 uM ADP followed by further incubation for 2 hrs by fluorescence polarization assay; design: species or system Bacteria
Procedure, shortened: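 Repeat of the GRP78 fluorescence-polarization substrate-binding assay with the bacterial HSP70 DnaK in place of GRP78. The FITC-NRLLLTG peptide binds the substrate-binding domain in the ADP-bound closed state, raising polarization; inhibitors keep polarization low. Compound was tested in dose response and the IC50 derived. DnaK construct and concentration are not given.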

[4] = system: HCT-116; assay: Induction of apoptosis in human HCT116 cells assessed as increase in apoptotic cells at 25 uM incubated for 24 hrs by Annexin-V-FITC/propidium iodide staining based flow cytometric method relative to taxol; type: functional, cell-based; procedure, shortened: as §1
[5] = system: HCT-116; assay: Induction of apoptosis in human HCT116 cells at 5 to 25 uM incubated for 24 hrs by Annexin-V-FITC/propidium iodide staining based flow cytometric method; type: functional, cell-based; procedure, shortened: as §1
[6] = system: HCT-116; assay: Induction of apoptosis in human HCT116 cells assessed as increase in early apoptotic cells at 5 to 25 uM incubated for 24 hrs by Annexin-V-FITC/propidium iodide staining based flow cytometric method relative to taxol; type: functional, cell-based; procedure, shortened: as §1
[7] = system: HCT-116; assay: Induction of apoptosis in human HCT116 cells assessed as apoptotic cells at 10 uM incubated for 24 hrs by Annexin-V-FITC/propidium iodide staining based flow cytometric method relative to taxol; type: functional, cell-based; procedure, shortened: as §1
[8] = system: HCT-116; assay: Induction of autophagy in human HCT116 cells assessed as reduction in p62 level at 2 to 10 uM after 16 hrs by Western blot analysis
[9] = system: HCT-116; assay: Induction of autophagy in human HCT116 cells assessed as increase in LC3-2 level at 2 to 10 uM after 16 hrs by Western blot analysis
[10] = system: HCT-116; assay: Induction of apoptosis in human HCT116 cells 25 uM incubated for 16 to 48 hrs by Annexin-V-FITC/propidium iodide staining based flow cytometric method; type: functional, cell-based; conditions: TDE = time-dependent effect
Procedure, shortened: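 Time course in HCT116 cells. After treatment, cells were stained with annexin V and propidium iodide and analysed by flow cytometry. Early apoptosis was scored as annexin V+/PI−, late apoptosis as annexin V+/PI+. DMSO served as the negative control and Taxol as the apoptosis control.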

[11] = system: HCT-116; assay: Induction of autophagy in human HCT116 cells assessed as reduction in LC3-1 level at 2 to 10 uM after 16 hrs by Western blot analysis

Chain of Endoplasmic reticulum chaperone BiP (Homo sapiens) (P11021 whole entry, the tested form may be a part): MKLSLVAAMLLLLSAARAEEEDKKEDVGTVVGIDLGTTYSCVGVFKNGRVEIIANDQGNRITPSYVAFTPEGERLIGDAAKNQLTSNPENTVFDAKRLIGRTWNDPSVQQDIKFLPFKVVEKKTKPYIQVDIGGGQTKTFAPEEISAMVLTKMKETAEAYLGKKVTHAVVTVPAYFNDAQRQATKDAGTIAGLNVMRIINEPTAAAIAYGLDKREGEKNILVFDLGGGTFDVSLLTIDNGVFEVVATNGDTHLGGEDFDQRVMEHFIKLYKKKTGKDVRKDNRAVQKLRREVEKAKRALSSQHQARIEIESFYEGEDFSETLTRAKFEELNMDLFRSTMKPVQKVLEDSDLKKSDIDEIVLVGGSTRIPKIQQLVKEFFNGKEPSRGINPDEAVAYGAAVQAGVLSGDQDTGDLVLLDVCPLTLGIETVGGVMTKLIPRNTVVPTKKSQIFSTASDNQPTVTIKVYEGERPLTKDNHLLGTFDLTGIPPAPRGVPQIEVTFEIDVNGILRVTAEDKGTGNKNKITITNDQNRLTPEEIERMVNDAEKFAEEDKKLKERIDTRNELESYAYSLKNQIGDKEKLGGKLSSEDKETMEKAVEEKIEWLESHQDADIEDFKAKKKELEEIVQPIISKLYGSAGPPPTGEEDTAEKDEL

Compound: CC(=O)O[C@H]1C(=O)[C@@]2(C)[C@H]([C@H](OC(=O)c3ccccc3)[C@]3(O)C[C@H](OC(=O)[C@H](O)[C@@H](NC(=O)c4ccccc4)c4ccccc4)C(C)=C1C3(C)C)[C@]1(OC(C)=O)CO[C@@H]1C[C@@H]2O
Activity [1]: Active

Compound: Oc1c(Cl)cc(Cl)cc1Sc1cc(Cl)cc(Cl)c1O
inhibition [2]: Active

Now from value to compound, other results behind:

inhibition [2]: Active
Compound: Oc1c(Cl)cc(Cl)c(Cl)c1Sc1c(O)c(Cl)cc(Cl)c1Cl

inhibition [2]: Active
Compound: Oc1c(Cl)cc(Cl)cc1Cc1cc(Cl)cc(Cl)c1O

IC50 [3]: 51.6 µM | inhibition [2]: Dose-dependent effect
Compound: Oc1c(Cl)cc(Cl)c(Cl)c1Cc1c(O)c(Cl)cc(Cl)c1Cl [HEXACHLOROPHENE]
Activity [1]: Active | Activity [4]: Active | Activity [5]: Dose-dependent effect | Activity [6]: Active | Activity [7]: Active | Activity [8]: Active | Activity [9]: Active | Activity [10]: Tde | Activity [11]: Active
